Published values gathered from unrelated publications.
Observed: enzyme activity
Action: inhibitor
FLT3: Receptor-type tyrosine-protein kinase FLT3 (FLT3, Homo sapiens, UniProt P36888)
FLT3 D835Y: Receptor-type tyrosine-protein kinase FLT3 (FLT3, Homo sapiens, UniProt P36888, D835Y)

| Structure (SMILES) | target | technique | concentration | inhibition [%] |
| --- | --- | --- | --- | --- |
| CNc1cccc2cc(C(=O)Nc3ccc(C(=O)O)cc3)c(=O)[nH]c12 | FLT3 |  | 10 µM | 7.9 |
| CC/C(=N\NC(=O)NCc1cccc(O)c1)c1ccc(O)c(C)c1O | FLT3 |  | 0.1 µM | 6 |
| CCCS(=O)(=O)Nc1ccc(F)c(C(=O)c2c[nH]c3ncc(-c4ccc(Cl)cc4)cc23)c1F | FLT3 |  | 1 µM | < 20 |
| CN(C)C1CCN(CC#Cc2nn(C3CCCC3)c3nc(NCc4ccccc4)ncc23)C1 (stereo not drawn) | FLT3 | FRET | 0.1 µM | 13 |
| CN1CC(Oc2cnc(C#N)cc2-c2ccn3nc(NC(=O)C4CC4)cc3c2)C1 | FLT3 |  | 1 µM | 0 |
| COc1cc(-c2cc(-c3ccc(N4CCNCC4)cc3)cnc2N)cc(OC)c1OC | FLT3 D835Y |  | 1 µM | 2 |
| COc1cc2ncnc(Nc3ccc(Oc4ccccc4)c(C)c3C)c2cc1OC | FLT3 |  | 1 µM | 15 |
| Cn1cncc1C1=CN(c2ncnc3[nH]cnc23)CCS1 | FLT3 | radiometric | 2 µM | 88.1 |
| COc1cc2ncnc(Nc3ccc(Oc4ccccc4)cc3C)c2cc1OC | FLT3 D835Y |  | 1 µM | 17 |
| CS(=O)(=O)Nc1cccc(-c2csc(NC(=O)CSc3nc4nccnc4c(=O)n3CCc3ccccc3)n2)c1 | FLT3 |  | 10 µM | 8 |
| C=CC(=O)Nc1cc(Nc2nccc(Nc3cc(Cl)c(F)cc3C(C)(C)O)n2)c(OC)cc1N1CC[C@@H](N(C)C)C1 | FLT3 |  | 1 µM | 16 |
| Cn1cnc(Br)c1C1=CN(c2ncnc3[nH]cnc23)CCS1 | FLT3 | radiometric | 2 µM | 80.5 |
